In PubChem BioAssay AID624406 (The Scripps Research Institute Molecular Screening Center, 2012):
Activity calls are given as the source filed them.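 Rule for the calls: active = inhibition of radioligand binding at or above 50% in any panel; inactive = inhibition below 50%.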

Tests used:
Test in all cases: off-target binding at receptors and transporters, profiling panel, selectivity assay for HCV core dimerization inhibitor project, cell-based, radioligand binding, Ricerca panel (AID 624406)
[1] = biological target: 5-hydroxytryptamine receptor 1A (Homo sapiens) (UniProt P08908); conditions: Serotonin (5-Hydroxytryptamine) 5-HT1A, at 10 µM, stronger effect = higher value
Method in brief: (§1)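 Control set: Reference standards included in every assay run | Measure: % radioligand displacement, negatives meaning binding stimulation | Replication: Duplicate measurements per compound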

[2] = biological target: 5-hydroxytryptamine receptor 2B (Homo sapiens) (UniProt P41595); conditions: Serotonin (5-Hydroxytryptamine) 5-HT2B, at 10 µM, stronger effect = higher value
Sequence of 5-hydroxytryptamine receptor 2B (Homo sapiens) (P41595 whole entry, looked up): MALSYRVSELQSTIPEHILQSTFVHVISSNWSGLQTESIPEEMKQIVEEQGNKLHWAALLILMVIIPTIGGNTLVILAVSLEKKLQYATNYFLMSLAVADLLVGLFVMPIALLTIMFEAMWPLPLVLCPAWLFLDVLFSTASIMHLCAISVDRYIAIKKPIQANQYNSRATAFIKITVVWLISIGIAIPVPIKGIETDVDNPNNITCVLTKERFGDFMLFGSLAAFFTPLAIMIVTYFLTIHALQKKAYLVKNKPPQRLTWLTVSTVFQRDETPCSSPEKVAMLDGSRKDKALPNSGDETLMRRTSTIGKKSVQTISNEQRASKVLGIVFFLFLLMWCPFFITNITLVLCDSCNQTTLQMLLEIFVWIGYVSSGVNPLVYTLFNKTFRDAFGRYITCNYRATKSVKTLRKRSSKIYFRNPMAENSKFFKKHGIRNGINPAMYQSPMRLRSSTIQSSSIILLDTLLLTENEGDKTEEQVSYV
Method in brief: as §1

Adenosine A1 = conditions: at 10 µM, stronger effect = higher value
Method in brief: as §1

Adenosine A2A = conditions: at 10 µM, stronger effect = higher value
Method in brief: as §1

Adenosine A3 = conditions: at 10 µM, stronger effect = higher value
Method in brief: as §1

Adrenergic alpha1A = conditions: at 10 µM, stronger effect = higher value
Method in brief: as §1

Adrenergic alpha1B = conditions: at 10 µM, stronger effect = higher value
Method in brief: as §1

Adrenergic alpha1D = conditions: at 10 µM, stronger effect = higher value
Method in brief: as §1

Adrenergic beta1 = conditions: at 10 µM, stronger effect = higher value
Method in brief: as §1

[3] = biological target: Alpha-2A adrenergic receptor (Homo sapiens) (UniProt P08913); conditions: Adrenergic alpha2A, at 10 µM, stronger effect = higher value
Sequence of Alpha-2A adrenergic receptor (Homo sapiens) (P08913 whole entry, looked up): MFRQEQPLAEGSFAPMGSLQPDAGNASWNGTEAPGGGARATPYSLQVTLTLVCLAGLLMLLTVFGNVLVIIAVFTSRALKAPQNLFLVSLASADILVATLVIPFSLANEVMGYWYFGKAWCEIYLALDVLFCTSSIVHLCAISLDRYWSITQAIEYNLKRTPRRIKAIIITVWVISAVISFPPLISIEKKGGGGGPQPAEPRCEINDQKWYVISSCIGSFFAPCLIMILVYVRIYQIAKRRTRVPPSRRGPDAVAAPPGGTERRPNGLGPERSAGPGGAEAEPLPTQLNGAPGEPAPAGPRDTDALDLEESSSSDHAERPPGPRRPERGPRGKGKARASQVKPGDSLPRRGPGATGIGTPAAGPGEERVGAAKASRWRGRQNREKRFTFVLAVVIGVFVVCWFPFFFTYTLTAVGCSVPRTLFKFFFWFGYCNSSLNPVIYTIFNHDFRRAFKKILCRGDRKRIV
Method in brief: as §1

[4] = system: Androgen (Testosterone) AR; conditions: at 10 µM, stronger effect = higher value
Method in brief: as §1

[5] = biological target: Beta-2 adrenergic receptor (Homo sapiens) (UniProt P07550); conditions: Adrenergic beta2, at 10 µM, stronger effect = higher value
Sequence of Beta-2 adrenergic receptor (Homo sapiens) (P07550 whole entry, looked up): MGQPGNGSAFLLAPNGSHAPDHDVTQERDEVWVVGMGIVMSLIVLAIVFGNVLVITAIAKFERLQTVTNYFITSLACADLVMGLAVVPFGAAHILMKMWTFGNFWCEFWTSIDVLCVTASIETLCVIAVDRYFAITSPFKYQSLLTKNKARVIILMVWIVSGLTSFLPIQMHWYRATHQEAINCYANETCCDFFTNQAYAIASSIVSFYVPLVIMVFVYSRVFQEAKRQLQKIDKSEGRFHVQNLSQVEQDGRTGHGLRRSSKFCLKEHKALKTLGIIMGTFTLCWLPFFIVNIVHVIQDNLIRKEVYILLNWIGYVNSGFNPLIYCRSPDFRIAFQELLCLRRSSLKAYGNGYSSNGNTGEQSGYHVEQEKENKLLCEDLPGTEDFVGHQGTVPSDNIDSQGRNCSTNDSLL
Method in brief: as §1

Bradykinin B1 = conditions: at 10 µM, stronger effect = higher value
Method in brief: as §1

Bradykinin B2 = conditions: at 10 µM, stronger effect = higher value
Method in brief: as §1

Calcium Channel L-Type = conditions: at 10 µM, stronger effect = higher value
Method in brief: as §1

Calcium Channel N-Type = conditions: at 10 µM, stronger effect = higher value
Method in brief: as §1

Cannabinoid CB1 = conditions: at 10 µM, stronger effect = higher value
Method in brief: as §1

[6] = biological target: D(1A) dopamine receptor (Homo sapiens) (UniProt P21728); conditions: Dopamine D1, at 10 µM, stronger effect = higher value
Sequence of D(1A) dopamine receptor (Homo sapiens) (P21728 whole entry, looked up): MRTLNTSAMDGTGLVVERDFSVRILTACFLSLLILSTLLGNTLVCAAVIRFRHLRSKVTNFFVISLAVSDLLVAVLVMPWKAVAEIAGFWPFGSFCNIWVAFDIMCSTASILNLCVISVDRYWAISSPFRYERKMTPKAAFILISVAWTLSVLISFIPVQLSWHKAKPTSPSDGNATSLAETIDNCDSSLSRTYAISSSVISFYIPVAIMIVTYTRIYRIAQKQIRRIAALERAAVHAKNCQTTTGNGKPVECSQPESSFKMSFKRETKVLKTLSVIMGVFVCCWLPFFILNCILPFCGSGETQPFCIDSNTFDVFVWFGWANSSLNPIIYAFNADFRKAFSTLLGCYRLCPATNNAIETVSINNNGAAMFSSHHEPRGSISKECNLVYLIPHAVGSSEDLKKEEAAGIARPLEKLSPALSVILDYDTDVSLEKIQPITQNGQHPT
Method in brief: as §1

[7] = biological target: D(3) dopamine receptor (Homo sapiens) (UniProt P35462); conditions: Dopamine D3, at 10 µM, stronger effect = higher value
Method in brief: as §1

[8] = biological target: Delta-type opioid receptor (Homo sapiens) (UniProt P41143); conditions: Opiate delat1 (OP1, DOP), at 10 µM, stronger effect = higher value
Sequence of Delta-type opioid receptor (Homo sapiens) (P41143 whole entry, looked up): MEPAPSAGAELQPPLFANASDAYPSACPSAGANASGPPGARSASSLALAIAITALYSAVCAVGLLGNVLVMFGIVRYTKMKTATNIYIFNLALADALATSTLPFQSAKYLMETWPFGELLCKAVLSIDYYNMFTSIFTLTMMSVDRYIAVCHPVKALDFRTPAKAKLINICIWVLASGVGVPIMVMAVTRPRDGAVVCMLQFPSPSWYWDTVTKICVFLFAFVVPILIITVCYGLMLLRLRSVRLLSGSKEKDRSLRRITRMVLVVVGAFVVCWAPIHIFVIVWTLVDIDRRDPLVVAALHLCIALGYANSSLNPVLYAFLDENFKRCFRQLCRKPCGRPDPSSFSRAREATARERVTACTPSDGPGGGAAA
Method in brief: as §1

Dopamine D2S = conditions: at 10 µM, stronger effect = higher value
Method in brief: as §1

Dopamine D4.2 = conditions: at 10 µM, stronger effect = higher value
Method in brief: as §1

Endothelin ETA = conditions: at 10 µM, stronger effect = higher value
Method in brief: as §1

Endothelin ETB = conditions: at 10 µM, stronger effect = higher value
Method in brief: as §1

[9] = system: Epidermal Growth Factor (EGF); conditions: at 10 µM, stronger effect = higher value
Method in brief: as §1

[10] = biological target: Estrogen receptor (Homo sapiens) (UniProt P03372); conditions: Estrogen Eralpha, at 10 µM, stronger effect = higher value
Sequence of Estrogen receptor (Homo sapiens) (P03372 whole entry, looked up): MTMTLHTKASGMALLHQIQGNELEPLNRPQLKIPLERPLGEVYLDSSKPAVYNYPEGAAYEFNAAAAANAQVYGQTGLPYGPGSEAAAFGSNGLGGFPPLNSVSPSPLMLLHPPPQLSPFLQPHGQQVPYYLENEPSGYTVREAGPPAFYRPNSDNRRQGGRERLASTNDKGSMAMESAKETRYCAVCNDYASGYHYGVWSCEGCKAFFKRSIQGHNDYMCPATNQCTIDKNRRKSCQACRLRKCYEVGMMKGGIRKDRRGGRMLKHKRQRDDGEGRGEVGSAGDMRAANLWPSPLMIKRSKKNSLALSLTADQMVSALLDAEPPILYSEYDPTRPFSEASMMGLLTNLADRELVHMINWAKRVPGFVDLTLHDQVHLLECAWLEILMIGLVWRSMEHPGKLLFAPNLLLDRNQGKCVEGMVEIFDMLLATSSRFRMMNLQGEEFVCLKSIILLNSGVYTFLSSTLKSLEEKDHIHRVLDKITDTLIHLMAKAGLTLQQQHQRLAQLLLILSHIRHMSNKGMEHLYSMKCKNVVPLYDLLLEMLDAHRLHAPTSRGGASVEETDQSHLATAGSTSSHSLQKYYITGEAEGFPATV
Method in brief: as §1

GABAA = conditions: central, at 10 µM, stronger effect = higher value
Method in brief: as §1

GABAB1A = conditions: at 10 µM, stronger effect = higher value
Method in brief: as §1

[11] = biological target: Glucocorticoid receptor (Homo sapiens) (UniProt P04150); conditions: at 10 µM, stronger effect = higher value
Method in brief: as §1

Glutamate Kainate = conditions: at 10 µM, stronger effect = higher value
Method in brief: as §1

Glutamate NMDA = conditions: at 10 µM, stronger effect = higher value
Method in brief: as §1

Histamine H1 = conditions: at 10 µM, stronger effect = higher value
Method in brief: as §1

Histamine H2 = conditions: at 10 µM, stronger effect = higher value
Method in brief: as §1

Histamine H3 = conditions: at 10 µM, stronger effect = higher value
Method in brief: as §1

Imidazoline I2 = conditions: central, at 10 µM, stronger effect = higher value
Method in brief: as §1

Interleukin IL-1 = conditions: at 10 µM, stronger effect = higher value
Method in brief: as §1

[12] = biological target: Kappa-type opioid receptor (Homo sapiens) (UniProt P41145); conditions: Opiate kappa (OP2, KOP), at 10 µM, stronger effect = higher value
Sequence of Kappa-type opioid receptor (Homo sapiens) (P41145 whole entry, looked up): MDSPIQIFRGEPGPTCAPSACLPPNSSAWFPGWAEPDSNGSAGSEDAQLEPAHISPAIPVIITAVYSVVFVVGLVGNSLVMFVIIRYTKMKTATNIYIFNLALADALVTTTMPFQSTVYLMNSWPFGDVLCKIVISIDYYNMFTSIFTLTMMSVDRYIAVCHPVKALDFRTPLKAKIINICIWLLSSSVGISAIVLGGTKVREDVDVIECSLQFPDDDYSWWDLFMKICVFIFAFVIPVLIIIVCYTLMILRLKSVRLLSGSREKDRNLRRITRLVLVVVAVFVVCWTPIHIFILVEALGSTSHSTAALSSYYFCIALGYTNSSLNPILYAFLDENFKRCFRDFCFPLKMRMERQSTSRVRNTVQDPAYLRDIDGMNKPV
Method in brief: as §1

[13] = system: Leukotriene, Cysteinyl CysLT1; conditions: at 10 µM, stronger effect = higher value
Method in brief: as §1

Melatonin MT1 = conditions: at 10 µM, stronger effect = higher value
Method in brief: as §1

[14] = biological target: Muscarinic acetylcholine receptor M1 (Homo sapiens) (UniProt P11229); conditions: at 10 µM, stronger effect = higher value
Method in brief: as §1

[15] = biological target: Muscarinic acetylcholine receptor M2 (Homo sapiens) (UniProt P08172); conditions: at 10 µM, stronger effect = higher value
Sequence of Muscarinic acetylcholine receptor M2 (Homo sapiens) (P08172 whole entry, looked up): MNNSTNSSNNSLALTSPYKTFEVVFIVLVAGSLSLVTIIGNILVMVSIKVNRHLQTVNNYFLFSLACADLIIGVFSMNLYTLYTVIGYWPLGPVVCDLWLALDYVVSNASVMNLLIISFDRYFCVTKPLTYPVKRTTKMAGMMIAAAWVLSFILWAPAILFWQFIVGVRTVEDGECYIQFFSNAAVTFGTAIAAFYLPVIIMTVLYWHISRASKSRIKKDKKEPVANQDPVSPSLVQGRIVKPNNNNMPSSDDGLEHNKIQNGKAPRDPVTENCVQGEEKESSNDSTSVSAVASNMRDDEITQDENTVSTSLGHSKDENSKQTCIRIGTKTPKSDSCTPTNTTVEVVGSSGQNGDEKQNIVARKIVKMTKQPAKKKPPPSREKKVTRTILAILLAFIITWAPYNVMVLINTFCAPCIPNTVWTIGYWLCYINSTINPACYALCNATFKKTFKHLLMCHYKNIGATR
Method in brief: as §1

[16] = biological target: Muscarinic acetylcholine receptor M3 (Homo sapiens) (UniProt P20309); conditions: at 10 µM, stronger effect = higher value
Sequence of Muscarinic acetylcholine receptor M3 (Homo sapiens) (P20309 whole entry, looked up): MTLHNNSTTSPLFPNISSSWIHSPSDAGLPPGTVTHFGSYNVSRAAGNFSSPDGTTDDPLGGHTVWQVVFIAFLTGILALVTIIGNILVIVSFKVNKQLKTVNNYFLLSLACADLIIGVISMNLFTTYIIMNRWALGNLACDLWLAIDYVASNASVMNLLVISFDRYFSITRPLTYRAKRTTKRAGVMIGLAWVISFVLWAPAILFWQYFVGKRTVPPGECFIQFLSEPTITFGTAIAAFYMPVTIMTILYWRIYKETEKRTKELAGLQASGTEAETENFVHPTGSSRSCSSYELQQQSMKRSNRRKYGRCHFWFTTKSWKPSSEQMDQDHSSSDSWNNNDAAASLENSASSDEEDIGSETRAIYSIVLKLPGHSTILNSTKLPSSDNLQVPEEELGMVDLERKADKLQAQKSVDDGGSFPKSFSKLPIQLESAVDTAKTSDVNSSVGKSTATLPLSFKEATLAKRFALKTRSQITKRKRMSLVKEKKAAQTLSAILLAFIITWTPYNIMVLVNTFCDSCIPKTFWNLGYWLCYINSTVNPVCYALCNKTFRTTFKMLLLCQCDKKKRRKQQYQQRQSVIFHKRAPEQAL
Method in brief: as §1

[17] = biological target: Neuropeptide Y receptor type 1 (Homo sapiens) (UniProt P25929); conditions: Neuropeptide Y Y1, at 10 µM, stronger effect = higher value
Sequence of Neuropeptide Y receptor type 1 (Homo sapiens) (P25929 whole entry, looked up): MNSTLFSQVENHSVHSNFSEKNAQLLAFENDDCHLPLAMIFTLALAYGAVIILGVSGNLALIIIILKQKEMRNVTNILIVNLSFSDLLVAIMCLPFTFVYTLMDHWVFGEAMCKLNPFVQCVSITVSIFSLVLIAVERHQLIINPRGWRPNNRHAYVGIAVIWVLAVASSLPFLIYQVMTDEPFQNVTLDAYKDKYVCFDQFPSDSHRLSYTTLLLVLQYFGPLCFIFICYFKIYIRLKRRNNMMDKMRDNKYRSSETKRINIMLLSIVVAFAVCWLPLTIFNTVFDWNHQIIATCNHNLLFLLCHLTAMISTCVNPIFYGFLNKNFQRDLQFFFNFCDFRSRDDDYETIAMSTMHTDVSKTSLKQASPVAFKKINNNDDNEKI
Method in brief: as §1

[18] = biological target: Neuropeptide Y receptor type 2 (Homo sapiens) (UniProt P49146); conditions: Neuropeptide Y Y2, at 10 µM, stronger effect = higher value
Sequence of Neuropeptide Y receptor type 2 (Homo sapiens) (P49146 whole entry, looked up): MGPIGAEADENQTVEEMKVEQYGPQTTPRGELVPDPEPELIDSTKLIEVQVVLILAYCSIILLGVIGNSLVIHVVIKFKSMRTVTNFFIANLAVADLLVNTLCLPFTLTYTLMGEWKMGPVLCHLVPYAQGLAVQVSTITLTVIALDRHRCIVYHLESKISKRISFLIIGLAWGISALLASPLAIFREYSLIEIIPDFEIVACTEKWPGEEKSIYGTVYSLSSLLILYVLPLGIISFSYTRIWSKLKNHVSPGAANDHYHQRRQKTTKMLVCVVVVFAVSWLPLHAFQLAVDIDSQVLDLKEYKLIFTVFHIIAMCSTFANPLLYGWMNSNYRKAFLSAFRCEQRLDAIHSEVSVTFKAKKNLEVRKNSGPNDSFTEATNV
Method in brief: as §1

Nicotinic Acetylcholine = conditions: at 10 µM, stronger effect = higher value
Method in brief: as §1

Opiate mu (OP3, MOP) = conditions: at 10 µM, stronger effect = higher value
Method in brief: as §1

Phorbol Ester = conditions: at 10 µM, stronger effect = higher value
Method in brief: as §1

[19] = biological target: Platelet-activating factor receptor (Homo sapiens) (UniProt P25105); conditions: Platelet Activating Factor (PAF), at 10 µM, stronger effect = higher value
Method in brief: as §1

Potassium Channel [KATP] = conditions: at 10 µM, stronger effect = higher value
Method in brief: as §1

Prostanoid EP4 = conditions: at 10 µM, stronger effect = higher value
Method in brief: as §1

Purinergic P2X = conditions: at 10 µM, stronger effect = higher value
Method in brief: as §1

Purinergic P2Y = conditions: at 10 µM, stronger effect = higher value
Method in brief: as §1

Rolipram = conditions: at 10 µM, stronger effect = higher value
Method in brief: as §1

[20] = system: Serotonin (5-Hydroxytryptamine) 5-HT3; conditions: at 10 µM, stronger effect = higher value
Method in brief: as §1

Sigma 1 = conditions: at 10 µM, stronger effect = higher value
Method in brief: as §1

Tachykinin NK1 = conditions: at 10 µM, stronger effect = higher value
Method in brief: as §1

Thyroid Hormone = conditions: at 10 µM, stronger effect = higher value
Method in brief: as §1

[21] = system: Transporter, Dopamine (DAT); conditions: at 10 µM, stronger effect = higher value
Method in brief: as §1

Transporter, GABA = conditions: at 10 µM, stronger effect = higher value
Method in brief: as §1

[22] = system: Transporter, Norepinephrine (NET); conditions: at 10 µM, stronger effect = higher value
Method in brief: as §1

[23] = system: Transporter, Serotonin (5-Hydroxytryptamine); conditions: at 10 µM, stronger effect = higher value
Method in brief: as §1

[24] = system: Voltage-dependent L-type calcium channel subunit beta-4 (Rattus norvegicus) + Pro-epidermal growth factor (Homo sapiens) + Estrogen receptor (Homo sapiens) + Glucocorticoid receptor (Homo sapiens) + 5-hydroxytryptamine receptor 1A (Homo sapiens) + Alpha-2A adrenergic receptor (Homo sapiens) + Adenosine receptor A3 (Homo sapiens) + Androgen receptor (Homo sapiens) + Muscarinic acetylcholine receptor M1 (Homo sapiens) + D(4) dopamine receptor (Homo sapiens) + Alpha-2A adrenergic receptor (Rattus norvegicus) + Sodium- and chloride-dependent GABA transporter 1 (Rattus norvegicus) + Endothelin receptor type B (Homo sapiens) + Histamine H2 receptor (Homo sapiens) + Endothelin-1 receptor (Homo sapiens) + Neuropeptide Y receptor type 1 (Homo sapiens) + B2 bradykinin receptor (Homo sapiens) + Sodium-dependent serotonin transporter (Homo sapiens) + Histamine H1 receptor (Homo sapiens) + Mu-type opioid receptor (Homo sapiens) + D(3) dopamine receptor (Homo sapiens) + Delta-type opioid receptor (Homo sapiens) + Kappa-type opioid receptor (Homo sapiens) + Glutamate receptor ionotropic, kainate 3 (Rattus norvegicus) + 5-hydroxytryptamine receptor 3A (Homo sapiens) + Melatonin receptor type 1A (Homo sapiens) + Neuropeptide Y receptor type 2 (Homo sapiens) + P2Y purinoceptor 1 (Rattus norvegicus) + Thyroid hormone receptor alpha (Rattus norvegicus) + Glutamate receptor ionotropic, NMDA 2B (Rattus norvegicus) + Sodium-dependent dopamine transporter (Homo sapiens) + Protein kinase C zeta type …; conditions: at 10 µM, stronger effect = higher value
Method in brief: as §1

[25] = biological target: Voltage-gated inwardly rectifying potassium channel KCNH2 (Homo sapiens) (UniProt Q12809); conditions: Potassium Channel hERG, at 10 µM, stronger effect = higher value
Method in brief: as §1

`Cc1ccc(Cc2c(C)nc3nc(SCC(=O)NCCN4CCNCC4)nn3c2C)cc1` was tested, and the inhibition of radioligand binding [1] was 15% (inactive), the inhibition of radioligand binding [2] was 21% (inactive) and the inhibition of radioligand binding (Adenosine A1) was 9% (inactive). For the same compound, the inhibition of radioligand binding (Adenosine A2A) was -2% (inactive), the inhibition of radioligand binding (Adenosine A3) was 2% (inactive) and the inhibition of radioligand binding (Adrenergic alpha1A) was 27% (inactive). For the same compound, the inhibition of radioligand binding (Adrenergic alpha1B) was 63%, the inhibition of radioligand binding (Adrenergic alpha1D) was 60% and the inhibition of radioligand binding (Adrenergic beta1) was -2% (inactive). The inhibition of radioligand binding [3] was 16% (inactive), the inhibition of radioligand binding [4] was 7% (inactive) and the inhibition of radioligand binding [5] was 14% (inactive). For the same compound, the inhibition of radioligand binding (Bradykinin B1) was 5% (inactive), the inhibition of radioligand binding (Bradykinin B2) was -4% (inactive) and the inhibition of radioligand binding (Calcium Channel L-Type; Benzothiazepine site) was 11% (inactive). The inhibition of radioligand binding (Calcium Channel L-Type; Dihydropyridine site) was 3% (inactive), the inhibition of radioligand binding (Calcium Channel N-Type) was 5% (inactive) and the inhibition of radioligand binding (Cannabinoid CB1) was 9% (inactive). For the same compound, the inhibition of radioligand binding [6] was 6% (inactive), the inhibition of radioligand binding [7] was 0% (inactive) and the inhibition of radioligand binding [8] was -3% (inactive). For the same compound, the inhibition of radioligand binding (Dopamine D2S) was 5% (inactive), the inhibition of radioligand binding (Dopamine D4.2) was -1% (inactive) and the inhibition of radioligand binding (Endothelin ETA) was -5% (inactive). The inhibition of radioligand binding (Endothelin ETB) was -1% (inactive), the inhibition of radioligand binding [9] was 7% (inactive) and the inhibition of radioligand binding [10] was -4% (inactive). The inhibition of radioligand binding (GABAA; Flunitrazepam site) was 19% (inactive), the inhibition of radioligand binding (GABAA; Muscimol site) was 26% (inactive) and the inhibition of radioligand binding (GABAB1A) was 7% (inactive). The inhibition of radioligand binding [11] was 17% (inactive), the inhibition of radioligand binding (Glutamate Kainate) was 16% (inactive) and the inhibition of radioligand binding (Glutamate NMDA; Glycine site) was 10% (inactive). The inhibition of radioligand binding (Glutamate NMDA; Phencyclidine site) was 12% (inactive), the inhibition of radioligand binding (Glutamate NMDA; agonist site) was 3% (inactive) and the inhibition of radioligand binding (Histamine H1) was 24% (inactive). For the same compound, the inhibition of radioligand binding (Histamine H2) was 6% (inactive), the inhibition of radioligand binding (Histamine H3) was 9% (inactive) and the inhibition of radioligand binding (Imidazoline I2) was 31% (inactive). For the same compound, the inhibition of radioligand binding (Interleukin IL-1) was 13% (inactive), the inhibition of radioligand binding [12] was 18% (inactive) and the inhibition of radioligand binding [13] was -7% (inactive). For the same compound, the inhibition of radioligand binding (Melatonin MT1) was 3% (inactive), the inhibition of radioligand binding [14] was 42% (inactive) and the inhibition of radioligand binding [15] was 49% (inactive). For the same compound, the inhibition of radioligand binding [16] was 54%, the inhibition of radioligand binding [17] was 0% (inactive) and the inhibition of radioligand binding [18] was -3% (inactive). For the same compound, the inhibition of radioligand binding (Nicotinic Acetylcholine) was 1% (inactive), the inhibition of radioligand binding (Opiate mu (OP3, MOP)) was 11% (inactive) and the inhibition of radioligand binding (Phorbol Ester) was -1% (inactive). For the same compound, the inhibition of radioligand binding [19] was 3% (inactive), the inhibition of radioligand binding (Potassium Channel [KATP]) was -11% (inactive) and the inhibition of radioligand binding (Prostanoid EP4) was 1% (inactive). The inhibition of radioligand binding (Purinergic P2X) was 6% (inactive), the inhibition of radioligand binding (Purinergic P2Y) was 3% (inactive) and the inhibition of radioligand binding (Rolipram) was 1% (inactive). The inhibition of radioligand binding [20] was -4% (inactive), the inhibition of radioligand binding (Sigma 1) was 12% (inactive) and the inhibition of radioligand binding (Tachykinin NK1) was 24% (inactive). The inhibition of radioligand binding (Thyroid Hormone) was 5% (inactive), the inhibition of radioligand binding [21] was 62% and the inhibition of radioligand binding (Transporter, GABA) was 2% (inactive). For the same compound, the inhibition of radioligand binding [22] was 17% (inactive), the inhibition of radioligand binding [23] was 16% (inactive) and the inhibition of radioligand binding [24] was 1% (inactive). The inhibition of radioligand binding [25] was 13% (inactive).
